In the EternaBench riboswitch data:

System: MS2 coat protein
Assay: apparent Kd, MS2 coat protein; higher = weaker binding; RNA-MaP array; FMN 200 µM where present
How it was run: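 Each design was made on Illumina sequencing-chip clusters by stalled E. coli RNA polymerase and titrated with SNAP-549-labelled MS2 coat protein from 0.7 or 1.5 nM, doubling to 3 µM, in the absence and then the presence of constant ligand. The buffer was 100 mM Tris-HCl pH 7.5, 80 mM KCl, 4 mM MgCl2, BSA, DTT, yeast tRNA and Tween-20. The apparent Kd is the median of filtered per-cluster fits of binding curves, with green signal normalised to red-channel RNA signal and control-cluster median Fmax.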

[1] = designed as: ON switch for flavin mononucleotide, no ligand
[2] = ligand present: flavin mononucleotide, designed as: ON switch for flavin mononucleotide
[3] = designed as: OFF switch for flavin mononucleotide, no ligand
[4] = ligand present: flavin mononucleotide, designed as: OFF switch for flavin mononucleotide

| Sequence | apparent Kd [1] [nM] | apparent Kd [2] [nM] | apparent Kd [3] [nM] | apparent Kd [4] [nM] |
| --- | --- | --- | --- | --- |
| AGACCGCUACGCCGGUUUGACGCACAGGAUAUGCGGUUACAUGAGGAUCACCCAUGUGGCCAUGAGUAGAAGGGUGGUUCGUCC | 49.9 | 39.1 | – | – |
| AGAGAGAGACAGAAGGGCAAGCUCGAUUGCGGAGAAAGCGAUCGAGCUUGCAGGAUAUGUUGAACAUGAGGAUCACCCAUGUCA | 7.49 | 7.62 | – | – |
| AGAGCCUCGUGAGGAUAUACAUGAGGAUCACCCAUGUAAUAAGAUCAACGGAGGAAACUCCGAAUGUAGAAGGCACGAGGCUCA | – | – | 37.2 | 423 |
| AGAGUGUCAGGAUAUCCUGCUGUGCGGAAUAUGUAUUCACGGGAGAAGGGACAUGAGGAUCACCCAUGUUUGAG | – | – | 20.6 | 20.8 |
| AGAGUGUGAGGAUAUAUGGUGCAGAUGAAGGGAUAGAAGGAGUAGAAGGUACAUGAGGAUCACCCAUGUUAGGA | – | – | 27.4 | 21.7 |
| AGAUAACAUGUAGGAUAUCGAGGCCUGAGGCCUCGAGAAGGACAUGAGGAUCACCCAUGUAGUUGUACUAUGGGAUCACGCACU | – | – | 620 | 186 |
| AGAUAAGUCACAGGAUAUUCCUACAUUAAUAUGGAAGAAGGGUGAGCAUGAUUCGAUACAUGAGGAUCACCCAUGUAUCCGCGA | 78.4 | 19.7 | – | – |
| AGAUAGGACAGAGGAUAUACGUGCUAGAGAUACUAGCAAAAUUUCCUCACAUGAGGAUCACCCAUGUAGAAGGCUGUCCUAUCG | – | – | 15.6 | 436 |
| AGAUCCUGAGUCAGGAUAUAGAGACGGUAGUCGGGCUAGAAGGGACAUGAGGAUCACCCAUGUGGGUUCGGGCC | – | – | 14.2 | 19.3 |
| AGAUCGAGUGUGAGGAUAUUGACCGGACGACCCAUCGAGAAGGCACAUGAGGAUCACCCAUGUGAUUCGGUUUA | – | – | 15.2 | 32.5 |
| AGAUGUGAACAUGAGGAUCACCCAUGUGACUAGGUAUAUUUCAGAAGGCAUUUAUAGAGAUUAUAUGAGGAUAUGAAGUUUUAA | 12.7 | 6.59 | – | – |
| AGAUUUUUACAUGAGGAUCACCCAUGUUAAUAGGUGUUUGUCAGAAGGCAUUAUGAGAGAAUUAAUGAGGAUAUGAAGUUUCAU | 40.4 | 27.8 | – | – |
| AGCACGAAAGUGCAACGAUGUACGAGAAGGACAUGAGGAUCACCCAUGUUGCUGUAACAGCACAUGUAGGAUAUCGUACAUCGA | – | – | 166 | 180 |
| AGCAUGCUAGGAUAUACGGGACAUUAGGGUUCGUUGUAUGGACAUGAGGAUCACCCAUGUAGAAGGAGCGUGCA | – | – | 28 | 99.8 |
| AGCAUGUGAGGAUAUGCGGACUCCGGUAAAUCUGGAGUCCAGUAGAAGGCACAUGAGGAUCACCCAUGUGAUAA | – | – | 98.3 | 83.2 |
| AGCCAAAUAGGAUAUGCCCGGGAUAACAUGAGGAUCACCCAUGUGACCGAUUCAUGUCCUGCAGAAGGAUUUGGGA | – | – | 13.2 | 24.4 |
| AGCCAGGACGGGUGCCUGAGCGGGAGAAGGUACGAGGGAUCGUCUGGACAUGAGGAUCACCCAUGUAAGGAUAUCCCGCCUAUU | – | – | 8.78 | 18.1 |
| AGCCUAGCAGGAUAUGCUCAAGAUUACAUGAGGAUCACCCAUGUGACUGGUUGUUGUCUUGCAGAAGGGCUAGGGA | – | – | 20.6 | 46.8 |
| AGCCUGAGUCGAGGAUAUUAUGGAUCAAUUAAUACAUGAGGAUCACCCAUGUAAUUAAUUUAACAUGAGAAGGUGACUCAGGCA | 11.3 | 12.9 | – | – |
| AGCCUGCUGCGAGGAUAUCAACUAAAGGGUCCGAUUUCCGAGCGGAACAUGAGGAUCACCCAUGUUGAGAAGGCGCGAGUAUAG | – | – | 25.6 | 182 |
| AGCGAACAUGAGGAUCACCCAUGUGAAAAACAUAGAGGAUAUGUCGCAUGCGUGUAAAAGACAGAAGGCUAUCGCG | 71.6 | 33.9 | – | – |
| AGCGGAUUGUAGAAGGGUGACAUGAGGAUCACCCAUGUUCAAAUGCGAUUUACGGUAAUUGAUCCACAGGAUAUACUGUCCGAG | 942 | 266 | – | – |
| AGCGGCGCGGGCCACCGCAAAACCAGAAGGACAUGAGGAUCACCCAUGUAACAAAACAGGGCGGUGUAGGAUAUGGCAGACCCA | – | – | 10.3 | 11.8 |
| AGCGUGUAAGGAUAUACGUCGGACAGCAAAUGCUAUCCCUAGUAGAAGGUACAUGAGGAUCACCCAUGUGUCCA | – | – | 22.9 | 58.8 |
| AGCUACGUUUCGUAGCAGCUAGGUGAGGAUAUCCUUUACAUGAGGAUCACCCAUGUAUAGCCAUGGGAGAAGGCGCCUAGAAAG | 181 | 16.9 | – | – |
| AGCUACGUUUCGUAGCAGUGUCAUCGAGAAGGCCUCAUAACAUGAGGAUCACCCAUGUUAGCAUGGGAGGAUAUCGAUGAUACA | 58.8 | 24.2 | – | – |
| AGCUACGUUUCGUAGCAGUGUCAUCGAGAAGGCCUUAUUACAUGAGGAUCACCCAUGUAUGCAUGGGAGGAUAUCGAUGAUACA | 13.9 | 5.25 | – | – |
| AGCUAGUACCGAGGAUAUACAUACAUGAGGAUCACCCAUGUAUACAUGAAUUUAUGAGACUACAUGUAGAAGGCGGUACUAGCA | 58.9 | 15.9 | – | – |

| Sequence | apparent Kd [1] [nM] | apparent Kd [2] [nM] | apparent Kd [3] [nM] | apparent Kd [4] [nM] |
| --- | --- | --- | --- | --- |
| AGCUAGUCAGGAUAUACAAACAUGUCAAAAGACGUGAAGAGACAUGAGGAUCACCCAUGUAGAAGGGACUAGCA | – | – | 26.6 | 70.9 |
| AGCUAGUGAGGAUAUACGAACAUGUCAAAAGACGUGAAGGGACAUGAGGAUCACCCAUGUAGAAGGCACUAGCA | – | – | 41.1 | 139 |
| AGCUCGCGAAGAGGAUAUACAGCGGCGACCUAUCAUGAUGAGCGGGUUACAUGAGGAUCACCCAUGUAGAAGGCUUCCCGACUC | – | – | 17.9 | 52.2 |
| AGCUCGGGUGCAGGAUAUCCGCCGGAUCGCAGUGGAGAAGGGCGCCAAGCGAACAUGAGGAUCACCCAUGUAUCGGAGCCGGAC | 55.6 | 11.1 | – | – |
| AGCUGCAAUCAGAAGGAGUAGGGUACAUGAGGAUCACCCAUGUCCGAUGCUAGGAUAUGAAAGCAGACCCGUGGUACCAAUCCC | 33.5 | 7.39 | – | – |
| AGCUGGUGACAGCAUCGAGCAAAACAUGAGGAUCACCCAUGUAGAAGGCUGUACGGUUACCGUACAGAGGAUAUACAUAGCUCG | – | – | 7.15 | 10 |
| AGCUGUGGCAGAGGAUAUACCUCAAUAAUCCAUUGCAAAUAGCGAUGGACAUGAGGAUCACCCAUGUAGAAGGCUGUCUCAGCA | – | – | 323 | 733 |
| AGCUGUGGCCGAGGAUAUCACGAACCAUGGAAAACCAUGGAACUCAAACAUGAGGAUCACCCAUGUGAGAAGGCGGUCUCAGCA | – | – | 21.1 | 15.9 |
| AGCUGUGGCCGAGGAUAUCUAACUUCAAAUACCGACGUAUAGUCGGACAUGAGGAUCACCCAUGUAGAGAAGGCGGUCUCAGCA | – | – | 16.1 | 26.7 |
| AGCUGUGGCCGAGGAUAUCUAAUAAUCUCAACCGAAAUAUAAUCGGACAUGAGGAUCACCCAUGUAGAGAAGGCGGUCUCAGCA | – | – | 36.2 | 92.8 |
| AGCUGUGGCCGAGGAUAUCUACUAAUCCAAACCGAAAUAUAAUCGGACAUGAGGAUCACCCAUGUAGAGAAGGCGGUCUCAGCA | – | – | 254 | 410 |
| AGGAAACAUGAGGAUCACCCAUGUAAAAGGUGGUUAGGAUAUGCAAAAAGAAAAAGAAAAGCAGAAGGGACAAGAA | 561 | 635 | – | – |
| AGGAAACAUGAGGAUCACCCAUGUAAAAGGUGGUUAGGAUAUGCGAUAAUAAAAAUAAUAGCAGAAGGGACAAGAA | 511 | 432 | – | – |
| AGGAAUUUGUAGAAGGACGACUAUUAAGAUUUCGUAGGAUAUACUAUUUACAUGAGGAUCACCCAUGUUUAAAUGGAACAAUGU | – | – | 8.06 | 11.1 |
| AGGAGAAAUGUAGGAUAUGGGCGUAUAUAUGGGCAAAGCGCAUAUAUACGCCCAGAAGGACAUGAGGAUCACCCAUGUUUCCCU | – | – | 12.7 | 12.9 |
| AGGAGAAAUGUAGGAUAUGGGUAUAUAUAUGGGCAAAGCGCAUAUAUAUACCCAGAAGGACAUGAGGAUCACCCAUGUUUCCCU | – | – | 12.5 | 12.9 |
| AGGAGACAUGAGGAUCACCCAUGUGAGAAGAGGCGAGGAUAUCGAAAAAAAAAAAAAAAACGAGAAGGCGCGAGAA | 71 | 39.3 | – | – |
| AGGAGGUGAGGAUAUGCUGCUCGUCACUUGCGUGAUGAGUAGCAGAAGGCACAUGAGGAUCACCCAUGUAAAGA | – | – | 117 | 105 |
| AGGAGGUUAGGAUAUGCUGCUCGUCACUUGCGUGAUGAGUAGCAGAAGGAACAUGAGGAUCACCCAUGUAAAGA | – | – | 29.7 | 35.1 |
| AGGAGUAAAGGGAAUAACAUGAGGAUCACCCAUGUAUGGGAGAGAAGGCAUAUCGGAGGACGAUAUGAGGAUAUUUAAACUUUA | 106 | 20.5 | – | – |
| AGGAGUACAGGAUAUACAUGAGGAUCACCCAUGUGAGAAUUAAGUGGCGUACCACAAAGUAGAAGGGUACUCCA | – | – | 50.5 | 198 |
| AGGGUAUGAACAUGAGGAUCACCCAUGUAAACGGAAACGAAUGAGGAUAUCGAUAGCAAAGCUAUCGAGAAGGCAUGGGACCCU | 286 | 49.1 | – | – |
| AGGGUGUCGCUCAAUAACAUGAGGAUCACCCAUGUGCAUUAGAGAAGGGACCCGGGCGCGUGGAGUCAGGAUAUCUAUCUGCCA | – | – | 34.4 | 30 |
| AGGUAACAUGAGGAUCACCCAUGUCAGGAUAUCAGUAAGAUGAGAAUAGAGUAGAGUAUGAGAAGGGACUAUAU | – | – | 43.6 | 32.3 |
| AGGUAAGAGUUAAUUGUGACGGUGAGAAGGCAAAUGGUUGUGAUUAACAUGAGGAUCACCCAUGUUGAGGAUAUCACCACCAUC | – | – | 29.5 | 137 |
| AGGUACAUCAUAGGAUAUCGUGUGUAAACAUGAGGAUCACCCAUGUCAUCCGAGAGUAUAUCGACCGAGAAGGGUGAUGUACCU | 22 | 32.5 | – | – |
| AGGUACUAGGGAGGAUAUGGGAAGAUACAUGAGGAUCACCCAUGUUUAAGAAUGCCGAGAGGCAACUAGAAGGCCCUAGUACCU | 454 | 19.8 | – | – |
